Data: paper PMC12207910 (European journal of pharmaceutical sciences : official …, 2024)
Values after ≈ are worked out from the molar mass of the structure shown. “Also recorded” adds a separate entry of the source. Non-standard residues stand in square brackets, D forms with d. Residues, ends and D or L forms follow the SMILES beside them. Dip = N[C@H](C(=O)O)C(c1ccccc1)c1ccccc1

Assays:
[1] = tested on: human red blood cells (hRBC); experiment: Hemolytic activity; type: cell-based; conditions: concentration at which 50% hemolysis was observed
Gram-negative bacteria = conditions: drug-resistant Gram-negative bacteria, range over strains
[2] = tested on: Staphylococcus pneumoniae (ATCC 700677), multi-drug resistant; conditions: Multi-drug resistant (Penicillin, Tetracycline, and Erythromycin)
[3] = tested on: E. coli (ATCC 25922) and E. coli (ATCC BAA-2452); experiment: Resistance development study, repeated exposure; type: cell-based; conditions: E. coli strains; 18 exposures
[4] = tested on: Clostridium difficile (ATCC 700057)
[5] = Calcein dye leakage assay; conditions: bacterial mimic liposomes; for calcein dye leakage: 5 μg/mL
Outline: (§1)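 Calcein-loaded LUVs were used: negatively charged ones mimic bacterial membranes and zwitterionic ones mimic mammalian membranes. They were diluted in PBS to a final lipid concentration of 40 μM and mixed 1:1 with test compound at 5, 10, 20, 30 or 50 μg/mL. Fluorescence (ex 490/em 520 nm) was read every 10 min for 100 min. Leakage was expressed relative to background and Triton X-100 lysis (100%); triplicate.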

[6] = Calcein dye leakage assay; conditions: mammalian mimic liposomes; after 100 min; concentration not given
Outline: as §1

in vitro [7] = conditions: human
[8] = tested on: A. fumigatus (Af-293) biofilm; experiment: Antibiofilm activity, XTT assay; type: cell-based, Aspergillus fumigatus
Outline: (§2)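 Fungal biofilms came from suspensions at 2×10^7 CFU/mL in RPMI medium grown 24 h at 35 °C, then washed twice with PBS. […] After washing, XTT with phenazine methosulfate was added for 1 h in the dark at 37 °C, and absorbance was read at 492 nm. Percentage decrease versus untreated wells; triplicate, replicated twice.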

[9] = tested on: Enterococcus faecalis (ATCC 51575), vancomycin resistant
[10] = tested on: MRSA (ATCC BAA-1556) biofilm; experiment: Antibiofilm activity, XTT assay; type: cell-based, Methicillin-resistant staphylococcus aureus
Outline: (§3)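 Bacterial suspensions at 5×10^5 CFU/mL in MH broth were grown 24 h at 37 °C to form biofilms, then washed twice with PBS. […] Biofilms were rewashed, then given XTT plus phenazine methosulfate for 1 h in the dark at 37 °C, and A492 was read. Percentage decrease versus untreated wells; triplicate, run twice.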

[11] = tested on: Clostridium difficile (NAP1/027); conditions: Reduced susceptibility to multiple antibiotics
[12] = tested on: human skin fibroblast cell (HeKa); conditions: 24 h, 100 μg/mL
[13] = tested on: Acinetobacter baumannii (ATCC BAA1605), ciprofloxacin resistant; conditions: Ciprofloxacin resistant strain
in vitro [14] = conditions: human, cell viability
E. coli (ATCC BAA-2452) [15] = type: cell-based, Escherichia coli
MRSA (ATCC BAA-1556) [16] = type: cell-based, Methicillin-resistant staphylococcus aureus
[17] = tested on: Escherichia coli (ATCC BAA-2452), NDM-1
C. albicans (ATCC 60193) [18] = experiment: Kill kinetics assay; type: cell-based; conditions: after 12 h
A. fumigatus (Af-293) [19] = experiment: Kill kinetics assay; type: cell-based, Aspergillus fumigatus; conditions: after 12 h
[20] = tested on: Pseudomonas aeruginosa (ATCC BAA-1744), imipenem resistant; conditions: Imipenem resistant strain
C. albicans (ATCC 60193) [21] = experiment: microbe, parasite or virus in culture; type: cell-based; conditions: ATCC 60193
fungi = conditions: range over strains
A. fumigatus (Af-293) [22] = experiment: microbe, parasite or virus in culture; type: cell-based, Aspergillus fumigatus
[23] = tested on: Enterococcus faecalis (ATCC 29212)
MRSA (ATCC BAA-1556) [24] = experiment: Kill kinetics assay; type: cell-based, Methicillin-resistant staphylococcus aureus
E. coli (ATCC BAA-2452) [25] = experiment: Kill kinetics assay; type: cell-based, Escherichia coli
[26] = tested on: C. albicans (ATCC 60193) biofilm; experiment: Antibiofilm activity, XTT assay; type: cell-based
Outline: as §2

[27] = tested on: E. coli (ATCC BAA-2452) biofilm; experiment: Antibiofilm activity, XTT assay; type: cell-based, Escherichia coli
Outline: as §3

in vitro [28] = conditions: human, cell viability; remark: listed apart in the source
in vitro [29] = conditions: human, cell viability; remark: listed apart in the source
in vitro [30] = conditions: human; remark: listed apart in the source

Structure (SMILES): N=C(N)NCCC[C@@H]1NC(=O)[C@H](CCCNC(=N)N)NC(=O)[C@H](CCCNC(=N)N)NC(=O)[C@H](C(c2ccccc2)c2ccccc2)NC(=O)[C@H](Cc2c[nH]c3ccccc23)NC(=O)[C@H](C(c2ccccc2)c2ccccc2)NC(=O)[C@H](CCCNC(=N)N)NC1=O [3b, c[Arg-Arg-Arg-Arg-Dip-Trp-Dip]] (cyclo(RRRR[Dip]W[Dip]))
- HC50 [1]: 230 µg/mL
- MIC (Gram-negative bacteria): 12.5 to 25 µg/mL
- MIC Staphylococcus pneumoniae (ATCC 700677) [2]: 12.5 µg/mL (≈ 9.94 µM)
- change in MIC after repeated exposure (resistance development) [3]: no signs of resistance development; also recorded: negligible changes in the MIC values
- MIC Clostridium difficile (ATCC 700057) [4]: 12.5 µg/mL (≈ 9.94 µM)
- calcein dye leakage ([5]; 40 min): approximately 20%
- calcein dye leakage ([5]; 60 min): ~60%
- incubation time to 100% dye leakage ([5]; 50 μg/mL): 60 min
- calcein dye leakage [6]: 14.11%
- remaining at 0.5 h, 75 μM (in vitro [7]; human plasma): ~82.4%
- remaining at 12 h, 75 μM (in vitro [7]; human plasma): ~52.3%
- remaining at 24 h, 75 μM (in vitro [7]; human plasma): ~44.9%
- half-life at 75 μM (in vitro [7]; plasma): 780 min
- reduction in biofilm mass ([8]; at 2× the MIC): 49–56%
- reduction in biofilm mass ([8]; at MIC): 31–36%
- MIC Enterococcus faecalis (ATCC 51575) [9]: 12.5 µg/mL (≈ 9.94 µM)
- reduction in biofilm mass ([10]; at 2× the MIC): 60–65%
- reduction in biofilm mass ([10]; at MIC, vs untreated control): 40–45%
- MIC Clostridium difficile (NAP1/027) [11]: 6.2 µg/mL (≈ 4.93 µM)
- cell viability [12]: > 60%
- MIC Acinetobacter baumannii (ATCC BAA1605) [13]: 12.5 µg/mL (≈ 9.94 µM)
- viability at 24 h, 100 μg/mL (in vitro [14]): > 70%
- MIC NaCl (E. coli (ATCC BAA-2452) [15]; ATCC BAA-2452): 25 µg/mL (≈ 19.9 µM)
- MIC CaCl2 (E. coli (ATCC BAA-2452) [15]; E. coli (ATCC BAA-2452), CaCl2 2 mM): 12.5 µg/mL (≈ 9.94 µM)
- MIC KCl (E. coli (ATCC BAA-2452) [15]; E. coli (ATCC BAA-2452), KCl […]): 12.5 µg/mL (≈ 9.94 µM)
- MIC Control (E. coli (ATCC BAA-2452) [15]; E. coli (ATCC BAA-2452), MH media without salt ions or serum): 12.5 µg/mL
- MIC MgCl2 (E. coli (ATCC BAA-2452) [15]; E. coli (ATCC BAA-2452), MgCl2 1 mM): 12.5 µg/mL (≈ 9.94 µM)
- MIC NH4Cl (E. coli (ATCC BAA-2452) [15]; E. coli (ATCC BAA-2452), NH4Cl 6 mM): 12.5 µg/mL (≈ 9.94 µM)
- MIC CaCl2 (MRSA (ATCC BAA-1556) [16]): 1.5 µg/mL (≈ 1.19 µM)
- MIC Control (MRSA (ATCC BAA-1556) [16]): 1.5 µg/mL (≈ 1.19 µM)
- MIC KCl (MRSA (ATCC BAA-1556) [16]): 3.1 µg/mL (≈ 2.47 µM)
- MIC MgCl2 (MRSA (ATCC BAA-1556) [16]): 3.1 µg/mL (≈ 2.47 µM)
- MIC NH4Cl (MRSA (ATCC BAA-1556) [16]): 1.5 µg/mL (≈ 1.19 µM)
- MIC NaCl (MRSA (ATCC BAA-1556) [16]): 3.1 µg/mL (≈ 2.47 µM)
- MIC Escherichia coli (ATCC BAA-2452) [17]: 12.5 µg/mL (≈ 9.94 µM)
- eradication of fungal cells (C. albicans (ATCC 60193) [18]; at 4× the MIC): near-complete eradication
- eradication of fungal cells (C. albicans (ATCC 60193) [18]; at MIC): Complete eradication was not achieved
- eradication of fungal cells (A. fumigatus (Af-293) [19]; at 4× the MIC): near-complete eradication
- eradication of fungal cells (A. fumigatus (Af-293) [19]; at MIC): Complete eradication was not achieved
- MIC Pseudomonas aeruginosa (ATCC BAA-1744) [20]: 12.5 µg/mL (≈ 9.94 µM)
- MIC CaCl2 (C. albicans (ATCC 60193) [21]): 6.2 µg/mL (≈ 4.93 µM)
- MIC Control (C. albicans (ATCC 60193) [21]): 3.1 µg/mL (≈ 2.47 µM)
- MIC KCl (C. albicans (ATCC 60193) [21]): 3.1 µg/mL (≈ 2.47 µM)
- MIC MgCl2 (C. albicans (ATCC 60193) [21]): 3.1 µg/mL (≈ 2.47 µM)
- MIC NH4Cl (C. albicans (ATCC 60193) [21]): 6.2 µg/mL (≈ 4.93 µM)
- MIC NaCl (C. albicans (ATCC 60193) [21]): 3.1 µg/mL (≈ 2.47 µM)
- MIC (fungi): 3.1 to 12.5 µg/mL
- MIC MgCl2 (A. fumigatus (Af-293) [22]; A. fumigatus (Af-293), MgCl2 1 mM): 12.5 µg/mL (≈ 9.94 µM)
- MIC NaCl (A. fumigatus (Af-293) [22]; A. fumigatus (Af-293), NaCl 150 mM): 12.5 µg/mL (≈ 9.94 µM)
- MIC FBS (25%) (A. fumigatus (Af-293) [22]; A. fumigatus (Af-293), fetal bovine serum 25%): 12.5 µg/mL (≈ 9.94 µM)
- MIC CaCl2 (A. fumigatus (Af-293) [22]; Af-293): 6.2 µg/mL (≈ 4.93 µM)
- MIC Control (A. fumigatus (Af-293) [22]; Af-293): 6.2 µg/mL (≈ 4.93 µM)
- MIC KCl (A. fumigatus (Af-293) [22]; Af-293): 6.2 µg/mL (≈ 4.93 µM)
- MIC NH4Cl (A. fumigatus (Af-293) [22]; Af-293): 6.2 µg/mL (≈ 4.93 µM)
- MIC Enterococcus faecalis (ATCC 29212) [23]: 12.5 µg/mL (≈ 9.94 µM)
- time to virtually eliminate all bacterial cells (MRSA (ATCC BAA-1556) [24]; at 4× the MIC): 1 to 2 h
- time to virtually eliminate all bacterial cells (MRSA (ATCC BAA-1556) [24]; at MIC): 3 to 4 h
- time to completely halt growth of nearly all cells (E. coli (ATCC BAA-2452) [25]; at 4× the MIC): 2 h
- time to completely halt growth of nearly all cells (E. coli (ATCC BAA-2452) [25]; at MIC): 4 h
- decrease in biofilm mass ([26]; at 2× the MIC): 60–62%
- decrease in biofilm mass ([26]; at MIC): 31–39%
- reduction in biofilm mass ([27]; at 2× the MIC): 60–65%
- reduction in biofilm mass ([27]; at MIC): 40–45%
- viability at 24 h, 100 μg/mL (in vitro [28]): > 70%
- viability at 24 h, 100 μg/mL (in vitro [29]): > 70%
- viability at 24 h, 50 μg/mL (in vitro [30]): 81 to 89%
- viability at 24 h, 100 μg/mL (in vitro [30]): > 70%
- viability at 24 h, 250 μg/mL (in vitro [30]): > 50%
